{"source": "ChEMBL document CHEMBL1250546", "about": "“Synthesis of non-purine analogs of 6-aryl-9-benzylpurines, and their antimycobacterial activities. Compounds modified in the imidazole ring” (Bioorg Med Chem, 2010)", "assay_type_in_all_cases": "functional", "key": {"[1]": {"tested_on": "Mycobacterium tuberculosis", "experiment": "Antibacterial activity against rifampicin-resistant Mycobacterium tuberculosis after 7 days by microplate alamar blue assay", "settings": "168 h"}, "[2]": {"tested_on": "Mycobacterium tuberculosis", "experiment": "Antibacterial activity against isoniazid-resistant Mycobacterium tuberculosis after 7 days by microplate alamar blue assay", "settings": "168 h", "summary_of_the_method": "(§1)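 Microplate alamar blue assay in 7H12 medium against M. tuberculosis H37Rv ATCC 27294 and against rifampicin-, isoniazid-, streptomycin- and kanamycin-resistant Mtb strains. Bacteria were incubated with test samples for 7 days, then fluorescence was read. MIC is the lowest concentration giving at least a 90% fluorescence reduction relative to untreated controls.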"}, "[3]": {"tested_on": "Mycobacterium tuberculosis", "experiment": "Antibacterial activity against streptomycin-resistant Mycobacterium tuberculosis after 7 days by microplate alamar blue assay", "settings": "168 h"}, "[4]": {"tested_on": "Mycobacterium tuberculosis", "experiment": "Antibacterial activity against kanamycin-resistant Mycobacterium tuberculosis after 7 days by microplate alamar blue assay", "settings": "168 h", "summary_of_the_method": "as §1"}, "[5]": {"tested_on": "Mycobacterium tuberculosis", "experiment": "Antibacterial activity against clofazimine-resistant Mycobacterium tuberculosis after 7 days by microplate alamar blue assay", "settings": "168 h"}, "[6]": {"tested_on": "Mycobacterium tuberculosis", "experiment": "Antibacterial activity against multidrug-resistant Mycobacterium tuberculosis H37Rv carrying luxAB incubated for 10 days under low oxygen followed by 28 hrs normoxic recovery by low-oxygen-recovery assay", "summary_of_the_method": "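Low-oxygen-recovery assay using low-oxygen-adapted M. tuberculosis H37Rv luxAB, which carries a luciferase reporter, in 7H12 medium in microplate format. Cultures were incubated 10 days under low oxygen, then given 28 h of normoxic recovery before luminescence was read. MIC is the lowest concentration giving at least a 90% luminescence reduction relative to untreated controls.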"}, "[7]": {"tested_on": "Mycobacterium tuberculosis", "experiment": "Antibacterial activity against multidrug-resistant Mycobacterium tuberculosis H37Rv carrying luxAB at 128 uM incubated for 10 days under low oxygen followed by 28 hrs normoxic recovery by low-oxygen-recovery assay relative to control"}}, "data": [{"smiles": "O=[N+]([O-])c1cn2c(n1)OC[C@@H](OCc1ccc(OC(F)(F)F)cc1)C2", "note": "[PRETOMANID]", "values": [{"measurement": "MIC", "setting": "[1]", "value": 0.17, "unit": "µM"}, {"measurement": "MIC", "setting": "[2]", "value": 0.07, "unit": "µM"}, {"measurement": "MIC", "setting": "[3]", "value": 0.1, "unit": "µM"}, {"measurement": "MIC", "setting": "[4]", "value": 0.22, "unit": "µM"}, {"measurement": "MIC", "setting": "[5]", "value": 0.54, "unit": "µM"}]}, {"smiles": "COc1ccc(Cn2cnc3c(-c4ccco4)ncnc32)cc1", "values": [{"measurement": "MIC", "setting": "[6]", "value": "> 128", "unit": "µM"}, {"measurement": "inhibition at 128 µM", "setting": "[7]", "value": 88, "unit": "%"}]}, {"smiles": "COc1ccc(Cn2ccc3c(-c4ccco4)nc(Cl)nc32)cc1", "values": [{"measurement": "MIC", "setting": "[6]", "value": "> 128", "unit": "µM"}, {"measurement": "inhibition at 128 µM", "setting": "[7]", "value": 88, "unit": "%"}, {"measurement": "MIC", "setting": "[1]", "value": 0.1, "unit": "µM"}, {"measurement": "MIC", "setting": "[2]", "value": 0.12, "unit": "µM"}, {"measurement": "MIC", "setting": "[3]", "value": 0.08, "unit": "µM"}, {"measurement": "MIC", "setting": "[4]", "value": 0.1, "unit": "µM"}, {"measurement": "MIC", "setting": "[5]", "value": 0.06, "unit": "µM"}]}, {"smiles": "COc1c(N2C[C@@H]3CCCN[C@@H]3C2)c(F)cc2c(=O)c(C(=O)O)cn(C3CC3)c12", "note": "[MOXIFLOXACIN]", "values": [{"measurement": "MIC", "setting": "[2]", "value": 0.3, "unit": "µM"}, {"measurement": "MIC", "setting": "[4]", "value": 0.34, "unit": "µM"}]}, {"smiles": "COc1ccc(Cn2ccc3c(-c4ccco4)nc(OC)nc32)cc1", "values": [{"measurement": "MIC", "setting": "[6]", "value": 87, "unit": "µM"}, {"measurement": "MIC", "setting": "[1]", "value": 0.09, "unit": "µM"}, {"measurement": "MIC", "setting": "[2]", "value": 0.09, "unit": "µM"}, {"measurement": "MIC", "setting": "[3]", "value": 0.09, "unit": "µM"}, {"measurement": "MIC", "setting": "[4]", "value": 0.1, "unit": "µM"}, {"measurement": "MIC", "setting": "[5]", "value": 0.07, "unit": "µM"}]}, {"smiles": "COc1ccc(Cn2cnc3c(-c4ccco4)nc(Cl)nc32)cc1", "values": [{"measurement": "MIC", "setting": "[6]", "value": "> 128", "unit": "µM"}, {"measurement": "inhibition at 128 µM", "setting": "[7]", "value": 82, "unit": "%"}, {"measurement": "MIC", "setting": "[1]", "value": 0.15, "unit": "µM"}, {"measurement": "MIC", "setting": "[2]", "value": 0.15, "unit": "µM"}, {"measurement": "MIC", "setting": "[3]", "value": 0.56, "unit": "µM"}, {"measurement": "MIC", "setting": "[4]", "value": 0.16, "unit": "µM"}, {"measurement": "MIC", "setting": "[5]", "value": 0.47, "unit": "µM"}]}, {"smiles": "COc1ccc(Cn2ncc3c(-c4ccco4)ncnc32)cc1", "values": [{"measurement": "MIC", "setting": "[6]", "value": "> 128", "unit": "µM"}, {"measurement": "inhibition at 128 µM", "setting": "[7]", "value": 60, "unit": "%"}]}, {"smiles": "COc1ccc(Cn2ccc3c(-c4cccs4)nc(Cl)nc32)cc1", "values": [{"measurement": "MIC", "setting": "[6]", "value": 120, "unit": "µM"}, {"measurement": "MIC", "setting": "[1]", "value": 0.14, "unit": "µM"}, {"measurement": "MIC", "setting": "[2]", "value": 0.09, "unit": "µM"}, {"measurement": "MIC", "setting": "[3]", "value": 0.06, "unit": "µM"}, {"measurement": "MIC", "setting": "[4]", "value": 0.08, "unit": "µM"}, {"measurement": "MIC", "setting": "[5]", "value": "< 0.05", "unit": "µM"}]}, {"smiles": "COc1ccc(Cn2ccc3c(-c4ccco4)ncnc32)cc1", "values": [{"measurement": "MIC", "setting": "[6]", "value": "> 128", "unit": "µM"}, {"measurement": "inhibition at 128 µM", "setting": "[7]", "value": 82, "unit": "%"}, {"measurement": "MIC", "setting": "[1]", "value": 0.14, "unit": "µM"}, {"measurement": "MIC", "setting": "[2]", "value": 0.13, "unit": "µM"}, {"measurement": "MIC", "setting": "[3]", "value": 0.18, "unit": "µM"}, {"measurement": "MIC", "setting": "[4]", "value": 0.1, "unit": "µM"}, {"measurement": "MIC", "setting": "[5]", "value": 0.16, "unit": "µM"}]}, {"smiles": "NNC(=O)c1ccncc1", "note": "[ISONIAZID]", "values": [{"measurement": "MIC", "setting": "[1]", "value": 0.25, "unit": "µM"}, {"measurement": "MIC", "setting": "[2]", "value": "> 8", "unit": "µM"}, {"measurement": "MIC", "setting": "[3]", "value": 0.24, "unit": "µM"}, {"measurement": "MIC", "setting": "[4]", "value": 0.39, "unit": "µM"}]}, {"smiles": "CN[C@@H]1[C@H](O[C@H]2[C@H](O[C@H]3[C@H](O)[C@@H](O)[C@H](N=C(N)N)[C@@H](O)[C@@H]3N=C(N)N)O[C@@H](C)[C@]2(O)C=O)O[C@@H](CO)[C@H](O)[C@H]1O", "note": "[STREPTOMYCIN]", "values": [{"measurement": "MIC", "setting": "[1]", "value": 0.21, "unit": "µM"}, {"measurement": "MIC", "setting": "[2]", "value": 0.13, "unit": "µM"}, {"measurement": "MIC", "setting": "[3]", "value": "> 16", "unit": "µM"}, {"measurement": "MIC", "setting": "[4]", "value": 0.98, "unit": "µM"}, {"measurement": "MIC", "setting": "[5]", "value": 0.33, "unit": "µM"}]}, {"smiles": "CO[C@H]1/C=C/O[C@@]2(C)Oc3c(C)c(O)c4c(O)c(c(/C=N/N5CCN(C)CC5)c(O)c4c3C2=O)NC(=O)/C(C)=C\\C=C\\[C@H](C)[C@H](O)[C@@H](C)[C@@H](O)[C@@H](C)[C@H](OC(C)=O)[C@@H]1C", "note": "[RIFAMPIN]", "values": [{"measurement": "MIC", "setting": "[1]", "value": "> 4", "unit": "µM"}, {"measurement": "MIC", "setting": "[2]", "value": 0.02, "unit": "µM"}, {"measurement": "MIC", "setting": "[3]", "value": 0.04, "unit": "µM"}, {"measurement": "MIC", "setting": "[4]", "value": 0.02, "unit": "µM"}, {"measurement": "MIC", "setting": "[5]", "value": 0.02, "unit": "µM"}]}, {"smiles": "COc1ccc(Cn2nnc3c(-c4ccco4)ncnc32)cc1", "values": [{"measurement": "MIC", "setting": "[6]", "value": "> 128", "unit": "µM"}, {"measurement": "inhibition at 128 µM", "setting": "[7]", "value": 61, "unit": "%"}]}, {"smiles": "COc1ccc(Cn2ccc3c(-c4cccs4)ncnc32)cc1", "values": [{"measurement": "MIC", "setting": "[6]", "value": 60, "unit": "µM"}, {"measurement": "MIC", "setting": "[1]", "value": 0.13, "unit": "µM"}, {"measurement": "MIC", "setting": "[2]", "value": 0.14, "unit": "µM"}, {"measurement": "MIC", "setting": "[3]", "value": 0.26, "unit": "µM"}, {"measurement": "MIC", "setting": "[4]", "value": 0.12, "unit": "µM"}, {"measurement": "MIC", "setting": "[5]", "value": 0.18, "unit": "µM"}]}]}
